In brackets after ≈: the same amount, converted by molar mass.
How the values were obtained:
Assay type in all cases: functional
[1] = system: Aspergillus fumigatus; assay: Antifungal activity against Aspergillus fumigatus NCIM 902 assessed as growth inhibition after 3 to 4 days by serial plate dilution method
How it was run: (§1)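 Agar of peptone, D-glucose and agar at pH 5.7, lawned with saline spore suspension and dried 1 h at 37 °C. Compounds in DMSO added to punched wells, DMSO solvent control. Triplicate plates held at 37 °C for 3–4 days. […] Ciclopiroxolamine standard.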

[2] = system: Pseudomonas aeruginosa; assay: Antibacterial activity against Pseudomonas aeruginosa ATCC 27853 assessed as growth inhibition after 3 to 4 days by serial plate dilution method
How it was run: (§2)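 Serial dilution in Mueller-Hinton broth adjusted to pH 5.0 with phosphate buffer. Standardized bacterial suspension inoculated, 16-18 h at 37 °C. Agar-well plates also used: compounds in DMSO added to punched wells, DMSO solvent control, triplicate plates held at 37 °C for 3–4 days. MIC taken as lowest concentration with no visible growth. Range tested 1.56–25 µg/mL. Ciprofloxacin standard.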

[3] = system: Escherichia coli; assay: Antibacterial activity against Escherichia coli ATCC 25922 assessed as growth inhibition after 3 to 4 days by serial plate dilution method; how it was run: as §2
[4] = system: Klebsiella pneumoniae; assay: Antibacterial activity against Klebsiella pneumoniae assessed as growth inhibition after 3 to 4 days by serial plate dilution method; how it was run: as §2
[5] = system: Trichophyton mentagrophytes; assay: Antifungal activity against Trichophyton mentagrophytes assessed as growth inhibition after 3 to 4 days by serial plate dilution method; how it was run: as §1
[6] = system: Staphylococcus aureus; assay: Antibacterial activity against Staphylococcus aureus ATCC 25923 assessed as growth inhibition after 3 to 4 days by serial plate dilution method; how it was run: as §2
[7] = system: Aspergillus flavus; assay: Antifungal activity against Aspergillus flavus NCIM 524 assessed as growth inhibition after 3 to 4 days by serial plate dilution method; how it was run: as §1
[8] = system: Radical scavenging activity; assay: Antioxidant activity of the compound assessed as DPPH free radical scavenging activity at 187.5 uM after 60 mins by spectrophotometric analysis relative to control
How it was run: (§3)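 DPPH• and sample stocks made in DMSO. DPPH• mixed with sample at several concentrations and brought to 4.0 mL in DMSO. Incubated 60 min at 25 °C in the dark, then absorbance read at 517 nm with solvent correction. Scavenging % = (A0−As)/A0×100 against a DPPH-only control. Ascorbic acid standard. Mean ± SD, n = 3.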

[9] = system: Radical scavenging activity; assay: Antioxidant activity of the compound assessed as DPPH free radical scavenging activity at 250 uM after 60 mins by spectrophotometric analysis relative to control; how it was run: as §3
[10] = system: Talaromyces marneffei; assay: Antifungal activity against Penicillium marneffei assessed as growth inhibition after 3 to 4 days by serial plate dilution method; how it was run: as §1
[11] = system: Radical scavenging activity; assay: Antioxidant activity of the compound assessed as DPPH free radical scavenging activity at 125 uM after 60 mins by spectrophotometric analysis relative to control; how it was run: as §3
[12] = system: Radical scavenging activity; assay: Antioxidant activity of the compound assessed as DPPH free radical scavenging activity at 62.5 uM after 60 mins by spectrophotometric analysis relative to control; how it was run: as §3
[13] = system: Radical scavenging activity; assay: Antioxidant activity of the compound assessed as DPPH free radical scavenging activity at 312.5 uM after 60 mins by spectrophotometric analysis relative to control; how it was run: as §3

Row | Structure (SMILES) | MIC [1] [µg/mL] | MIC [2] [µg/mL] | MIC [3] [µg/mL] | MIC [4] [µg/mL] | MIC [5] [µg/mL] | MIC [6] [µg/mL] | MIC [7] [µg/mL] | inhibition [8] [%] | inhibition [9] [%] | MIC [10] [µg/mL] | inhibition [11] [%] | inhibition [12] [%] | inhibition [13] [%]
1 | CC1CCN(Cn2nc(-c3cccs3)n(-c3ccccc3)c2=S)CC1 | 12 (≈ 32.4 µM) | 3.12 (≈ 8.42 µM) | 3.12 (≈ 8.42 µM) | 3.12 (≈ 8.42 µM) | 6.25 (≈ 16.9 µM) | 1.56 (≈ 4.21 µM) | 6.25 (≈ 16.9 µM) | 61.1 | 66.9 | 12 (≈ 32.4 µM) | 51.1 | 44.7 | 
2 | CCn1c(-c2cccs2)nn(CN2CCN(c3cccc(C(F)(F)F)c3)CC2)c1=S | 6.25 (≈ 13.8 µM) | 3.12 (≈ 6.88 µM) | 3.12 (≈ 6.88 µM) | 3.12 (≈ 6.88 µM) | 3.12 (≈ 6.88 µM) | 1.56 (≈ 3.44 µM) | 3.12 (≈ 6.88 µM) | 71.3 | 80.2 | 6.25 (≈ 13.8 µM) | 61.1 | 52 | 81.6
3 | CCn1c(-c2cccs2)nn(CN2CCOCC2)c1=S | 3.12 (≈ 10 µM) | 6.25 (≈ 20.1 µM) | 6.25 (≈ 20.1 µM) | 6.25 (≈ 20.1 µM) | 1.56 (≈ 5.02 µM) | 3.12 (≈ 10 µM) | 1.56 (≈ 5.02 µM) | 82.8 | 88.6 | 3.12 (≈ 10 µM) | 69.8 | 60.4 | 93.6
4 | S=c1n(CN2CCOCC2)nc(-c2cccs2)n1-c1ccccc1 | 3.12 (≈ 8.7 µM) | 6.25 (≈ 17.4 µM) | 6.25 (≈ 17.4 µM) | 6.25 (≈ 17.4 µM) | 1.56 (≈ 4.35 µM) | 12 (≈ 33.5 µM) | 1.56 (≈ 4.35 µM) | 79.2 | 87.2 | 3.12 (≈ 8.7 µM) | 68.4 | 59.1 | 
5 | CCn1c(-c2cccs2)nn(CN2CCN(c3ccccc3)CC2)c1=S | 6.25 (≈ 16.2 µM) | 12 (≈ 31.1 µM) | 12 (≈ 31.1 µM) | 6.25 (≈ 16.2 µM) | 3.12 (≈ 8.09 µM) | 6.25 (≈ 16.2 µM) | 3.12 (≈ 8.09 µM) | 72.7 | 82.5 | 6.25 (≈ 16.2 µM) | 63.1 | 52.2 | 90.2
6 | O=C(O)c1cn(C2CC2)c2cc(N3CCNCC3)c(F)cc2c1=O [CIPROFLOXACIN] |  |  |  | 6.25 (≈ 18.9 µM) |  | 3.12 (≈ 9.42 µM) |  |  |  |  |  |  | 
7 | S=c1[nH]nc(-c2cccs2)n1-c1ccccc1 | 25 (≈ 96.4 µM) | 12 (≈ 46.3 µM) | 12 (≈ 46.3 µM) | 12 (≈ 46.3 µM) | 12 (≈ 46.3 µM) | 12 (≈ 46.3 µM) | 12 (≈ 46.3 µM) | 47.9 | 51.2 | 25 (≈ 96.4 µM) | 45.7 | 36.1 | 65.1
8 | C=CCn1c(-c2cccs2)nn(CN2CCOCC2)c1=S | 3.12 (≈ 9.68 µM) | 6.25 (≈ 19.4 µM) | 6.25 (≈ 19.4 µM) | 6.25 (≈ 19.4 µM) | 1.56 (≈ 4.84 µM) | 3.12 (≈ 9.68 µM) | 1.56 (≈ 4.84 µM) | 83.1 | 89.9 | 3.12 (≈ 9.68 µM) | 71.2 | 62.3 | 95
9 | O=C1O[C@H]([C@@H](O)CO)C(O)=C1O |  |  |  |  |  |  |  | 75.2 | 85.8 |  | 65 | 55.1 | 91.7
10 | CCn1c(-c2cccs2)n[nH]c1=S | 25 (≈ 118 µM) | 12 (≈ 56.8 µM) | 12 (≈ 56.8 µM) | 12 (≈ 56.8 µM) | 12 (≈ 56.8 µM) | 12 (≈ 56.8 µM) | 12 (≈ 56.8 µM) | 49.6 | 53.3 | 25 (≈ 118 µM) | 47.1 | 36.4 | 62.1
11 | C=CCn1c(-c2cccs2)nn(CN2CCC(C)CC2)c1=S | 12 (≈ 35.9 µM) | 3.12 (≈ 9.33 µM) | 3.12 (≈ 9.33 µM) | 3.12 (≈ 9.33 µM) | 6.25 (≈ 18.7 µM) | 1.56 (≈ 4.66 µM) | 6.25 (≈ 18.7 µM) | 68.1 | 69.7 | 12 (≈ 35.9 µM) | 53.5 | 50.1 | 72.4
12 | CCn1c(-c2cccs2)nn(CN2CCC(C)CC2)c1=S | 12 (≈ 37.2 µM) | 3.12 (≈ 9.67 µM) | 3.12 (≈ 9.67 µM) | 3.12 (≈ 9.67 µM) | 6.25 (≈ 19.4 µM) | 1.56 (≈ 4.84 µM) | 6.25 (≈ 19.4 µM) | 65.2 | 67.6 | 12 (≈ 37.2 µM) | 52.5 | 49.2 | 71.3
13 | C=CCn1c(-c2cccs2)n[nH]c1=S | 25 (≈ 112 µM) | 12 (≈ 53.7 µM) | 12 (≈ 53.7 µM) | 25 (≈ 112 µM) | 12 (≈ 53.7 µM) | 25 (≈ 112 µM) | 12 (≈ 53.7 µM) | 47.4 | 55.5 | 25 (≈ 112 µM) | 45.2 | 40.7 | 68.8
14 | Cc1cc(C2CCCCC2)n(O)c(=O)c1.NCCO [CICLOPIROX OLAMINE] | 6.25 |  |  |  | 3.12 |  | 3.12 |  |  | 6.25 |  |  | 
15 | CCn1c(-c2cccs2)nn(CN2CCN(Cc3ccccc3)CC2)c1=S | 6.25 (≈ 15.6 µM) | 12 (≈ 30 µM) | 12 (≈ 30 µM) | 6.25 (≈ 15.6 µM) | 3.12 (≈ 7.81 µM) | 6.25 (≈ 15.6 µM) | 3.12 (≈ 7.81 µM) | 74.5 | 83.1 | 6.25 (≈ 15.6 µM) | 63.2 | 53.5 | 90.9
16 | C=CCn1c(-c2cccs2)nn(CN2CCN(c3ccccc3)CC2)c1=S | 6.25 (≈ 15.7 µM) | 12 (≈ 30.2 µM) | 12 (≈ 30.2 µM) | 6.25 (≈ 15.7 µM) | 3.12 (≈ 7.85 µM) | 6.25 (≈ 15.7 µM) | 3.12 (≈ 7.85 µM) | 75 | 84.1 | 6.25 (≈ 15.7 µM) | 64.4 | 54 | 91.6
17 | CCCN(CCC)Cn1nc(-c2cccs2)n(-c2ccccc2)c1=S | 12 (≈ 32.2 µM) | 12 (≈ 32.2 µM) | 12 (≈ 32.2 µM) | 6.25 (≈ 16.8 µM) | 6.25 (≈ 16.8 µM) | 6.25 (≈ 16.8 µM) | 6.25 (≈ 16.8 µM) | 72.1 | 81.4 | 12 (≈ 32.2 µM) | 62.6 | 52.1 | 

From ChEMBL document CHEMBL2375229, “Synthesis and biological activities of some novel aminomethyl derivatives of 4-substituted-5-(2-thienyl)-2,4-dihydro-3H-1,2,4-triazole-3-thiones” (2013)
